The record followed here is ChEMBL document CHEMBL4513216, “Probing the Open Global Health Chemical Diversity Library for Multistage-Active Starting Points for Next-Generation Antimalarials” (ACS Infect Dis, 2020).

The structures appear in SMILES notation.

The data set is described as follows: Toxicity liver stage against HepG2, at 10uM. The data set is classed as cell-based. Details: test concentration 10 uM, cell line HepG2-A16-CD81EGFP. Particulars: human, HepG2-A16-CD81EGFP cells; read-out: INHIBITION
In outline: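 Uninfected HepG2-A16-CD81EGFP cells, 3 × 10^3 per well, 1536-well, plated on prespotted compound at 10 μM final, parasite-free screening media added to match infected plates; puromycin 10 μM positive, DMSO 0.5% negative; run in parallel with 48 h PbLuc assay at 37 °C, 5% CO2; viability by CellTiter-Glo luminescence, normalized to controls.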
As to `CCOC(=O)CNC(=O)NCc1cc(C)n(-c2ccc(OC)cc2)c1C`, the cytotoxicity at 10 µM turned out to be 8.27%.
Consider `COCCN1CC2(CCN(Cc3ccco3)CC2)c2ccccc21`, for which the cytotoxicity at 10 µM was determined as 18.3%.
In the case of `CCOCC1CC2(CCN(C(=O)CC3=CCCCC3)CC2)CO1` (stereo unspecified), the cytotoxicity at 10 µM is -3.95%.
`Cc1ccc(N2CCC3(CCC(=O)N3)CC2)nn1`: the cytotoxicity at 10 µM came to 0.903%.
Consider `CCC(=O)N1CCC2(COCc3c(C)nc(NCc4ccco4)nc32)C1` (stereo unspecified), for which the cytotoxicity at 10 µM came out at 1.75%.
The figure for `CC(C)NC(=O)N1CCC2(CCCO2)C1` (stereo unspecified) is 3.14%; for `Fc1cccc(CNCC2Cn3nncc3CO2)c1` (stereo unspecified) it is 10.9%.
Consider `CN(Cc1cccnc1)C1CC2(CCN(C(=O)c3cnccn3)CC2)C1`, for which the cytotoxicity at 10 µM was -0.733%.
Turning to `CCN(c1ccc(C(=O)NCCCN2CCCCC2)cc1)S(=O)(=O)CC`, the cytotoxicity at 10 µM turned out to be 7.91%.
As to `CN1C(=O)C(C)(C)COc2cc(NS(=O)(=O)c3ccccc3)ccc21`, the cytotoxicity at 10 µM is -7.89%.
Take `CN(C)C(=O)CC1CC2(CCN(C(=O)N(C)C)CC2)Oc2ccccc21` (stereo unspecified): the cytotoxicity at 10 µM is -11.5%.
Turning to `COCCO[C@@H]1CCN(C(=O)c2ccc(C)o2)[C@@H]1Cc1cnn(C)c1`, the cytotoxicity at 10 µM is -12.8%.
As to `Cc1nc(N2CCCC2)ncc1-c1cc(O)nc(N2CCOCC2)n1`, the cytotoxicity at 10 µM is 10.4%.
Turning to `COc1ccc(C2=Nn3c(CCN)nnc3-c3ccccc3C2)cc1`, the cytotoxicity at 10 µM was determined as 4.92%.
The figure for `COc1ccccc1CNC(=O)C(C)n1cc2c(n1)c(C)nn2C` (stereo unspecified) is 1.61%; for `Cc1ccccc1CNC(=O)Cn1ncc2c1c(C)nn2C` it is 9.71%; for `Cc1nn(C)c2cnn(Cc3ccc(C(=O)N4CCCCC4)o3)c12` it is 11.3%.
On to `CO[C@H]1CN(C(=O)c2cccc(C)n2)CC[C@@]12CCCO2`, for which the cytotoxicity at 10 µM is -6.6%.
In the case of `Cc1cc(NC(=O)N2CCN(C)CC2C)n(C(C)(C)C)n1` (stereo unspecified), the cytotoxicity at 10 µM came out at 6.3%.
Next, `COC(=O)C1=NN2C(=NS(=O)(=O)c3ccccc32)N1`: -8.57%.
For `CN1CCCN(C(=O)NCCNc2ncccc2C#N)CC1`, the cytotoxicity at 10 µM stood at 6.75%.
Turning to `CCOc1ccc(C(=O)N(C)Cc2nccn2CC(F)(F)F)cc1`, the cytotoxicity at 10 µM was -0.296%.
As for `O=C(C[S+]([O-])Cc1ccc(Cl)cc1Cl)N1CCc2sccc2C1` (stereo unspecified), the cytotoxicity at 10 µM was found to be 2.13%.
As to `O=C(NCCC1CCN(CC(F)(F)F)CC1)C1COCCO1` (stereo unspecified), the cytotoxicity at 10 µM came out at 1.38%.
The figure for `CC(C)(C)CC(=O)NCC(=O)Nc1ccn(Cc2ccccc2)n1` is 7.08%; for `CC(C)(O)CN1CCN(C(=O)COC2CCCCC2)CC1` it is -2.77%.
With `CS(=O)(=O)CCCN(CCCO)C1CCc2ccccc21` (stereo unspecified), the cytotoxicity at 10 µM is -10.4%.
Consider `O=C(CN1CCCC(c2ccn[nH]2)C1)N1CCCc2ccccc21` (stereo unspecified), for which the cytotoxicity at 10 µM was -3.41%.
With `COc1ccc(CNCC2CC2)cc1F`, the cytotoxicity at 10 µM is -22%.
On to `CC(C)C(C(=O)N1CCN(c2ccncc2)CC1)n1cncn1` (stereo unspecified), for which the cytotoxicity at 10 µM is -9.35%.
On to `Cc1cc(C(=O)N2CCCC2c2nnc3n2CCCCC3)no1` (stereo unspecified), for which the cytotoxicity at 10 µM is -14%.
On to `CC(C)(C(=O)NCC(N)=O)c1ccccc1F`, for which the cytotoxicity at 10 µM was -5.33%.
As to `Cc1csc(N2CCN(Cc3cnc(C)s3)CC2C)n1` (stereo unspecified), the cytotoxicity at 10 µM stood at 14.7%.
Take `CCN1CC2(CC1=O)CN(C(=O)NC(C)C)CCN(S(C)(=O)=O)C2` (stereo unspecified): the cytotoxicity at 10 µM was -3.67%.
Next, `CN1C(=O)C(c2cccnc2)CC12CCN(Cc1nccs1)CC2` (stereo unspecified): -1.16%.
Turning to `CCN(CC)C(=O)[C@@H]1C[C@H](NC(=O)c2ccn(C(C)(C)C)c2)CN1C`, the cytotoxicity at 10 µM is -19.3%.
Next, `Cc1cccc(C(=O)N2CCCC(c3nccn3Cc3cscn3)C2)n1` (stereo unspecified): -1.28%; `Cc1nc(-c2cccnc2)ncc1C(=O)N1CCC(c2ncc[nH]2)CC1`: 0.626%.
In the case of `COc1cccc(C(=O)N2CCc3c(nc(N)[nH]c3=O)C2)c1C`, the cytotoxicity at 10 µM is 1.96%.
As to `CS(=O)(=O)N1CCc2[nH]cnc2C12CCN(C(=O)c1cccnc1)CC2`, the cytotoxicity at 10 µM worked out at 2.62%.
Next, `CCn1ccnc1CN(C)Cc1nc(Cc2ccccc2F)no1`: 0.686%; `Cc1cnc2c(C(=O)N(C)Cc3cc(C4CC4)[nH]n3)cnn2c1`: -5.71%; `CC(C)N1CC(n2ccnc2-c2nccn2C)CC1=O` (stereo unspecified): -0.371%.
Take `CCC1CCCCN1S(=O)(=O)c1c(N)noc1C` (stereo unspecified): the cytotoxicity at 10 µM worked out at 9.5%.
In the case of `O=C(O)[C@@H]1CN(Cc2ccc3nsnc3c2)C[C@H]1c1ccncc1`, the cytotoxicity at 10 µM was 5.4%.
As for `Cc1cnccc1N1CCCN(C(=O)CCCS(N)(=O)=O)CC1`, the cytotoxicity at 10 µM was -18.7%.
Take `Cc1nc(CC(=O)N2CCC[C@H]2c2nc(C(C)C)no2)cs1`: the cytotoxicity at 10 µM is -14.2%.
For the compound `Cc1occc1C(=O)N1CCC2(CCC(=O)N(CC(N)=O)C2)CC1`, the cytotoxicity at 10 µM is -9.32%.
The figure for `Cc1cnn(CC2CCCN2Cc2nnc(C(C)C)o2)c1` (stereo unspecified) is -20.3%; for `Cn1ncc2c(N3CCN(C(=O)c4ccsc4)CC3)ncnc21` it is -9.27%; for `Cc1cc(NC(=O)NCC(O)c2ccc(F)c(F)c2)n(C)n1` (stereo unspecified) it is -21.1%.
Take `Cc1cccnc1NC(=O)NCc1ccc(N2CCNC(=O)C2)cc1`: the cytotoxicity at 10 µM is -8.85%.
In the case of `COc1ccc(C)cc1CN(C)Cc1nc2c(cnn2C)c(=O)[nH]1`, the cytotoxicity at 10 µM is -5.33%.
On to `COc1cccc(COCC(=O)N2CCCC(c3nncn3C)C2)c1` (stereo unspecified), for which the cytotoxicity at 10 µM was -6.36%.
With `CN(Cc1nc(N2CCCC2)ncc1-c1ccncc1)C(=O)C(C)(C)C`, the cytotoxicity at 10 µM amounted to 6.58%.
Consider `CC(C)CN1CCCC2(CCN(c3ccccn3)C2)C1` (stereo unspecified), for which the cytotoxicity at 10 µM is -1.22%.
Consider `Fc1ccc(CNCC2Cn3nncc3CO2)cc1` (stereo unspecified), for which the cytotoxicity at 10 µM amounted to 7.31%.
The figure for `Cc1ccc(N2CCC3(CC2)CNC(=O)CO3)nn1` is 6.07%; for `Cn1nc(COCC2CC2)c2c1CN(CC1CC1)CC2` it is 13.8%.
The figure for `CN(C)C(=O)CN1C(=O)CO[C@@H]2CN(c3ccccn3)C[C@H]21` is 12.3%; for `COCCN1CCOCC12CCN(C(=O)c1ccoc1)CC2` it is -84.6%; for `CCC(=O)N1CC[C@H]2[C@H](C[C@@H](Cn3cccn3)N2c2nccs2)C1` it is 5.68%.
In the case of `CN1CC(=O)N(c2cccc(F)c2)CC12CCN(CCO)C2` (stereo unspecified), the cytotoxicity at 10 µM was -82.1%.
In the case of `CN1CCc2ncc(CNc3cc(N(C)C)ncn3)n2CC1`, the cytotoxicity at 10 µM was 0.749%.
Turning to `Cc1nnc(N2CC[C@H]3O[C@H](C(=O)NCc4ccccn4)CC[C@H]32)s1`, the cytotoxicity at 10 µM was -66.4%.
Turning to `O=C(c1c[nH]cn1)N1CCC(F)(F)C2(CCN(c3cccc(F)c3)C2)C1` (stereo unspecified), the cytotoxicity at 10 µM came to 9.58%.
As for `CN(C)S(=O)(=O)N1CC[C@]2(C[C@@H](Oc3cccnc3)CO2)C1`, the cytotoxicity at 10 µM is -76.3%.
As for `COCc1n[nH]c2c1CN(C(=O)c1ccncc1)C2`, the cytotoxicity at 10 µM was 16.6%.
The figure for `COc1ccc(C2c3c(N)nc(SC)nc3N=C3CCCC(=O)C32)cc1` (stereo unspecified) is -18.7%; for `Cc1cccc(CN2C[C@@H]3C[C@H](C(=O)NCc4cccnc4)[C@H](C2)O3)c1` it is -5.98%; for `O=C(CSc1ncccn1)N1C[C@@H]2CC[C@H]1CN(Cc1ccncc1)C2` it is -13%.
